Assay results: ChEMBL document CHEMBL1123563, “New antifilarial agents. 1. Epoxy sulfonamides and ethynesulfonamides” (J Med Chem, 1987)
The source made the active and inactive calls.

Legend:
molinema dessetae [1] = test: Antifilarial activity against Molinema dessetae in vivo against female adult worms at a dose of 1000 mg/kg subcutaneously once a day for 5 days; Active; assay type: functional, organism-based; design: dose 1000 mg/kg
molinema dessetae [2] = test: Antifilarial activity against Molinema dessetae in vivo against male adult worms at a dose of 1000 mg/kg subcutaneously once a day for 5 days; Active; assay type: functional, organism-based; design: dose 1000 mg/kg
[3] = Antifilarial activity against Molinema dessetae in vivo in Proechimys oris the natural host at a dose of 1000 mg/kg subcutaneously once a day for 5 days. Value is expressed as number of infected P. oris.; assay type: functional; details: route subcutaneous
[4] = Effective concentration of compound necessary to kill 50% of infective larvae of Molinema dessetae after 7 days was determined in vitro; assay type: functional
molinema dessetae [5] = test system: molinema dessetae;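 further: in vitro assay on infective-stage larvae, EC90 being the concentration lethal to 90% of larvae after 7 days of exposure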
molinema dessetae [6] = test: Antifilarial activity against Molinema dessetae in vivo against male adult worms at a dose of 200 mg/kg subcutaneously once a day for 5 days; Active; assay type: functional, organism-based; design: dose 200 mg/kg
Method in brief: (§1)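 Proechimys oris of both sexes were each infected with 200 infective larvae dissected from Aedes aegypti mosquitoes. Microfilaremia was checked, and the rodents were treated 150–180 days post-infection. Compound was given subcutaneously as a 1% carboxymethylcellulose suspension once daily for 5 consecutive days. Microfilaremia was followed for 6 weeks, then adult male and female worms were counted at autopsy. A compound was scored active if no males and ≤1.6 females were found (p = 0.12).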

molinema dessetae [7] = test: Antifilarial activity against Molinema dessetae in vivo against male adult worms at a dose of 50 mg/kg subcutaneously once a day for 5 days; Inactive; assay type: functional, organism-based; design: dose 50 mg/kg; method in brief: as §1
[8] = Antifilarial activity against Molinema dessetae in vivo in Proechimys oris the natural host at a dose of 200 mg/kg subcutaneously once a day for 5 days. Value is expressed as number of infected P. oris.; assay type: functional; details: route subcutaneous; method in brief: as §1
[9] = Antifilarial activity against Molinema dessetae in vivo in Proechimys oris the natural host at a dose of 50 mg/kg subcutaneously once a day for 5 days. Value is expressed as number of infected P. oris.; assay type: functional; details: route subcutaneous; method in brief: as §1
[10] = Effective concentration of compound necessary to kill 50% of infective larvae of Molinema dessetae after 7 days was determined in vitro; Value ranges from 20-100; assay type: functional
Method in brief: (§2)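 Infective larvae from the intermediate host were decontaminated and held 20 per 1.5 mL in a biphasic medium: L929 feeder layer with RPMI and fetal calf serum (90:10), plus penicillin and streptomycin. Compound solutions at several concentrations were made in DMSO, and 10 μL of each was added. After 7 days, survival was corrected by control, in duplicate runs. EC ranges are given in μM.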

molinema dessetae [11] = test: Antifilarial activity against Molinema dessetae in vivo against female adult worms at a dose of 200 mg/kg subcutaneously once a day for 5 days; Active; assay type: functional, organism-based; design: dose 200 mg/kg; method in brief: as §1
molinema dessetae [12] = test: Effective concentration of compound necessary to kill 90% of infective larvae of Molinema dessetae after 7 days was determined in vitro; Value ranges from 100-500; assay type: functional; method in brief: as §2

Compound: C[C@@H]1O[C@@H]1P(=O)([O-])[O-].[Na+].[Na+] [PHOSPHOMYCIN DISODIUM]
- Activity (molinema dessetae [1]): Active
- Activity (molinema dessetae [2]): Active
- Activity [3]: 2
- EC50 [4]: > 500 µM
- EC90 (molinema dessetae [5]): > 500 µM

Compound: CN(C)S(=O)(=O)[C@@H]1O[C@H]1c1ccccc1
- Activity (molinema dessetae [6]): Active
- Activity (molinema dessetae [7]): inactive
- Activity [8]: 2
- Activity [9]: 2
- EC50 [10]: 100 µM
- Activity (molinema dessetae [11]): Active
- EC90 (molinema dessetae [12]): 500 µM
